# ERp5 block = inhibitors of human ERp5; Q15084; ERp5 insulin aggregation, absorbance 650 nm, 90 min; inhibition, % at 9.99 µM; actives 0.05% (n = 350,000); AID 651711;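 active means mean replicate inhibition above about 25%, with every replicate also reaching it, limit read from the data, passing the limit was not always enough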
# Rin1-Abl PPI inh = blocks binding of human Rin1 to Abl; TR-FRET Rin1/Abl binding, biochemical; inhibition, % at 7.35 µM; actives 0.4% (n = 360,000); P00519+Q13671; in the data active means inhibition above about 5%, passing the limit was not always enough
# PDI turbidity = PDI (human) enzyme inhibition; P07237; inhibition, % at 10 µM; actives 0.052% (n = 350,000); PDI insulin aggregation turbidity, A650, 90 min; AID 588391;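 active means mean inhibition across replicates of 30% or more, whatever share of single replicates reach that level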
# Target sequence (P07237 whole entry, looked up): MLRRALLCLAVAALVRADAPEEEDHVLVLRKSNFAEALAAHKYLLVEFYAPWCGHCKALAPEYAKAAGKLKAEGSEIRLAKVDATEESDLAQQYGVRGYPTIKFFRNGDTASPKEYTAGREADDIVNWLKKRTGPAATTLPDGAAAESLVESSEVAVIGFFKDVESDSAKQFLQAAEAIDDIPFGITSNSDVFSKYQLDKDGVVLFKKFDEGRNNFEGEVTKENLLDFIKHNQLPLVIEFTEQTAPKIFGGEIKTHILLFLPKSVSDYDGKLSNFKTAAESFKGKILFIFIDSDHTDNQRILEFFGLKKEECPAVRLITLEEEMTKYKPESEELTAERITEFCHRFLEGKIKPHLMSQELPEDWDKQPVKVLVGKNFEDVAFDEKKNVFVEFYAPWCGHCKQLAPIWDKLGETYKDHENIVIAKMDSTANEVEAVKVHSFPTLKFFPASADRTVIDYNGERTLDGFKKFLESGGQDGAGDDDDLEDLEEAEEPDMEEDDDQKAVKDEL
# CAL PDZ FP-1 = blocks peptide binding to the human CAL PDZ domain. actives 0.92% (n = 300,000). purified CAL PDZ, TMR-peptide fluorescence polarization, 1 h. inhibition, % at 24.9 µM;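 active means mean inhibition of at least 30% with at least half of replicates also reaching 30%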;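 further: 0% = DMSO neutral control and 100% = excess unlabeled competitor peptide PRC23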
# ERAP1 inh = blocks human ERAP1 aminopeptidase activity | actives 0.15% (n = 340,000) | inhibition, % at 10.7 µM | recombinant ERAP1, Leu-AMC fluorescence, 60 min | AID 652197 | Q9NZ08;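 active means mean replicate inhibition of at least 30%, or all replicates individually reaching that 30% level; inactive means mean below 30% and not every replicate reaching it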;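 further: 0% = neutral control wells and 100% = L-leucinethiol positive control wells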
# CAL PDZ FP-2 = human CAL PDZ-peptide interaction inhibition; AID 504414; purified CAL PDZ, TMR-peptide fluorescence polarization, 1 h; inhibition, % at 20 µM; actives 0.02% (n = 330,000);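 active means highest replicate inhibition of at least 40%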;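 further: plate controls were DMSO neutral control wells for no effect and unlabeled competitor peptide control wells for full effect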
#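 Test system: purified CerCALP PDZ construct; Compound dosing: one concentration, 20 µM compound; Also added: TMR-labelled reporter peptide T*-PRC34 bound in PDZ groove; Read-out: inhibition from polarization loss; Controls: unlabelled peptide and DMSO controls; Signal: FP readout, S and P plane fluorescence; Incubation: 1 h at RT.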
# * marks the source's active call; other numbers are inactive results; · = no result shown. Rows were chosen to be rich in hits. Some 1.1% of all compounds tested hit in one or more screens of this group.
SMILES,ERp5 block,Rin1-Abl PPI inh,PDI turbidity,CAL PDZ FP-1,ERAP1 inh,CAL PDZ FP-2
Cc1noc(C)c1NC(=O)N(C)C[C@@H]1Oc2c(cccc2N(C)C)C(=O)N([C@@H](C)CO)C[C@@H]1C,-0.5,·,·,·,0.5,·
CC1CCc2cc(F)cc3c(=O)c(C(=O)O)cn1c23 (centres undefined),-0.4,-1.1,12.5,-1.0,38.5*,-0.7
O=C(CN1CCOCC1)N/N=C/c1ccc(-c2ccc(C(=O)O)cc2)o1,6.2,-4.4,6.1,-1.6,93.2*,-3.8
CCn1cc(CNc2nc3nonc3nc2N2CCCCC2)cn1,-2.1,0.4,15.4,72.0*,1.3,-0.6
Cc1cc(NC(=O)CN2C(=O)c3ccccc3S2(=O)=O)no1,5.8,-3.4,9.2,-3.3,32.1*,-0.5
C[C@@H]1CN([C@H](C)CO)C(=O)c2cc(NC(=O)Nc3cccc4ccccc34)ccc2O[C@@H]1CN(C)C(=O)Nc1cccc2ccccc12,33.0*,·,·,·,0.5,·
CS(=O)(=O)c1ccc(N)c(SSc2cc(S(C)(=O)=O)ccc2N)c1,-6.5,3.3,2.7,0.9,38.9*,0.3
CCN(CCO)Cc1csc2ccc(Cl)cc12,·,0.2,-1.3,-5.4,·,-0.6
CCCCCCCCCCCCCCCC[N+](C)(C)Cc1ccc(F)cc1,-16.4,1.6,41.2*,-3.2,95.9*,0.3
CC(=O)Nc1ccc2c(c1)Cc1cc(N3C(=O)C=CC3=O)ccc1-2,-7.5,-1.9,-16.7,-4.5,33.6*,1.2
Cc1cc(Br)ccc1NC(=O)CN1CCN(c2ccccn2)CC1,1.3,0.6,3.2,74.7*,2.9,·
CCN(CC(=O)Nc1cccc(OC)c1)CC(=O)Nc1cccc2ccccc12,-7.0,-1.5,0.4,-0.8,-1.1,-3.0
COc1ccc(C2C(C(=O)N3CCOCC3)CCC(=O)N2c2ccc(OC)cc2)cc1 (centres undefined),·,1.4,1.5,108.2*,·,-1.0
CCC(=O)N1CCc2cc(OC)c(OC)cc2C1COc1ccc(C(=O)OC)cc1 (centres undefined),·,-1.7,4.6,4.0,·,-1.2
COc1ccccc1N(CC(=O)N1CCCC1)S(=O)(=O)c1ccc(C)cc1,2.1,-1.2,-6.6,-3.7,3.3,-2.3
C[C@@H]1CN([C@@H](C)CO)C(=O)Cc2cc(NS(=O)(=O)c3cccs3)ccc2O[C@H]1CN(C)C(=O)Nc1ccc(C(F)(F)F)cc1,47.2*,·,·,·,0.7,·
COCCNC(=O)C[C@@H]1C[C@H]2c3cc(NC(=O)NC4CCCC4)ccc3O[C@H]2[C@@H](CO)O1,81.7*,·,·,·,0.3,·
O=C(c1ccc(NS(=O)(=O)c2cccc(F)c2)cc1)N1CCCCC1,-13.2,-4.5,-5.5,35.7*,-4.3,-1.5
CC(=O)c1ccc(NC(=O)CSc2nc3nn(-c4ccccc4)c(=O)c-3c3n2CCCCC3)cc1,0.6,0.9,0.4,-4.2,0.4,-0.2
CCN(CC(=O)NCc1cccs1)C(=O)c1cc(=O)[nH]c2ccccc12,-4.8,-2.5,7.0,73.9*,-0.1,-0.5
CCOC(=O)N1CCN(C(=O)C2CCN(C(=O)Nc3ccccc3)CC2)CC1,-6.1,3.1,9.3,·,1.1,-0.4
O=C(CSc1nnc(CNC(=O)c2c(F)cccc2Cl)o1)NC1CCCC1,3.5,-1.1,17.5,74.0*,-3.7,-1.2
Cc1ccc(-n2c(Cc3cccn3C)nnc2SCC(=O)NCc2ccco2)cc1,·,-2.0,-1.7,-4.5,·,-1.6
CCN(CC(=O)Nc1cccc(OC)c1)CC(=O)Nc1ccc(C)cc1Cl,-2.0,-2.6,4.7,66.4*,-1.9,·
OC[C@H]1CC[C@@H]2O[C@H](CCc3ccc(-c4ccccc4)cc3)[C@@H](n3cc(C4CC4)nn3)C[C@@H]2O1,2.6,·,·,·,0.8,·
SMILES,ERp5 block,Rin1-Abl PPI inh,PDI turbidity,CAL PDZ FP-1,ERAP1 inh,CAL PDZ FP-2
Nc1c(C(=O)NCc2ccco2)c2nc3ccccc3nc2n1CCc1ccc(F)cc1,·,15.4*,-13.4,-7.5,·,-1.2
COc1ccc2c3c(n(C)c2c1)[C@@H](CO)N(C(=O)Cc1ccccn1)CC31CN(CC2CC2)C1,-3.4,·,·,·,0.1,·
COc1ccc(C(CNC(=O)COc2c(C)cc(C)cc2C)N2CCOCC2)cc1 (centres undefined),-0.9,2.3,-6.8,67.7*,-2.1,-0.4
CNC(=O)c1cc2cc(OC)ccc2n1CCN(C)C,·,1.1,6.5,47.3*,·,·
COc1ccc(S(=O)(=O)N(C)C[C@H]2Oc3c(NS(=O)(=O)c4c(C)noc4C)cccc3C(=O)N([C@@H](C)CO)C[C@H]2C)cc1,4.0,·,·,·,0.9,·
CC(C)(C)c1ccc(C(=O)C2CCCN(C(=O)c3ccccn3)C2)cc1 (centres undefined),1.5,0.5,7.1,-1.8,-1.1,-1.5
O=C(NCC[C@H]1CC[C@H](NS(=O)(=O)Cc2ccccc2)[C@H](CO)O1)C1CCCCC1,13.5,·,·,·,-6.2,·
O=C(Nc1cccc([N+](=O)[O-])c1)c1cc(S(=O)(=O)Nc2ccccn2)ccc1Cl,3.1,-0.3,-0.1,43.8*,1.0,-0.4
COc1ccc(/C=C(\C#N)C(=O)NCc2cccnc2)cc1OC,10.9,1.2,1.5,·,63.5*,0.7
COC(=O)CSc1ncnc2c1sc1nc(N3CCOCC3)c3c(c12)CCCC3,·,-72.5,1.2,-3.5,·,-1.8
C=CCn1c(SCC(=O)N2CC(C)OC(C)C2)nnc1-c1ccncc1 (centres undefined),-10.7,3.3,4.5,-5.2,49.1*,0.8
COc1ccc(CC2=CC(=O)c3ccccc3C2=O)cc1,-5.5,6.8*,-5.2,·,6.6,1.9
C[C@@H]1CN([C@@H](C)CO)S(=O)(=O)c2ccc(/C=C/c3ccccc3)cc2O[C@@H]1CN(C)C(=O)C1CC1,2.1,·,·,·,0.1,·
COC(=O)c1cc(S(=O)(=O)NCCN2CCN(c3ccccc3F)CC2)c[nH]1,1.1,2.6,-4.7,46.6*,-3.8,-1.4
COc1ccc(OC(C)C(=O)NCc2cccnc2)cc1 (centres undefined),·,-1.3,1.4,45.8*,·,·
CCCNC(=O)NC[C@@H]1[C@@H](c2ccc(C3=CCCCC3)cc2)[C@@H](CO)N1C(C)=O,2.0,·,·,·,-0.5,·
Cc1cc2c(OCC(O)CNC(C)(C)C)cccc2[nH]1 (centres undefined),·,-1.7,4.3,·,·,-0.2

# Screens (PubChem BioAssay)
